Test results published in ChEMBL document CHEMBL4513216, “Probing the Open Global Health Chemical Diversity Library for Multistage-Active Starting Points for Next-Generation Antimalarials” (ACS Infect Dis, 2020).

Test: Toxicity liver stage against HepG2, at 10uM
Assay type: cell-based
Design: test concentration 10 uM, cell line HepG2-A16-CD81EGFP
Settings: human, HepG2-A16-CD81EGFP cells; read-out: INHIBITION
Outline: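 Uninfected HepG2-A16-CD81EGFP cells, 3 × 10^3 per well, 1536-well, plated on prespotted compound at 10 μM final, parasite-free screening media added to match infected plates; puromycin 10 μM positive, DMSO 0.5% negative; run in parallel with 48 h PbLuc assay at 37 °C, 5% CO2; viability by CellTiter-Glo luminescence, normalized to controls.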
Molecule `Cc1cc2cc(Nc3c(C#N)c(=O)n(C)c(=O)n3C)ccc2[nH]1` has a cytotoxicity at 10 µM of 1.11%. Molecule `CC(c1ccncc1)N(CCN(C)C)C(=O)Nc1ccc(Cl)c(Cl)c1` (configuration not stated) has a cytotoxicity at 10 µM of 7.41%. Work on `CN1CCC(CNC(=O)NCc2ccc(F)cc2)CC1` yielded a cytotoxicity at 10 µM of -10.1%. `O=C(CCCc1ccccc1)Nc1cnc(N2CCOCC2)nc1` gave a cytotoxicity at 10 µM of -13.9%. `CS(=O)(=O)NC[C@@H]1OC[C@H]2CN(C(=O)c3ccccc3)CC[C@H]21` showed a cytotoxicity at 10 µM of 10.3%. With `Cc1noc([C@H]2COC[C@H]3CN(C(=O)Cc4ccsc4)C[C@H]32)n1` the cytotoxicity at 10 µM was -3.26%. `COc1cccc2c1ccn2CCNC(=O)C(C)C` showed a cytotoxicity at 10 µM of 5.66%. Molecule `CC[C@H](C)[C@H](NC(=O)Cc1csc(-c2cccc(Cl)c2)n1)C(=O)O` has a cytotoxicity at 10 µM of -7.48%. `O=C(NCc1ccccc1)N1CCC2(CC(=O)N(c3ccsc3)C2)C1` (configuration not stated) gave a cytotoxicity at 10 µM of -9.64%. With `NC(=O)c1cc(CC2CCCN(c3cnccn3)C2)ncn1` (configuration not stated) the cytotoxicity at 10 µM was -1.15%. `CC(=O)N1CCCC(Cc2cnc(-n3ccnc3)cn2)C1` (configuration not stated) showed a cytotoxicity at 10 µM of -21.7%. Molecule `O=C(c1cncnc1)N1Cc2ccccc2OC2(CCOCC2)C1` has a cytotoxicity at 10 µM of -8.46%. Work on `CCC(C)(CC(=O)OC)NCc1noc(C)n1` (configuration not stated) yielded a cytotoxicity at 10 µM of -4.39%. With `O=C(CCSc1ccc(F)cc1)N1CCN(c2cnccn2)CC1` the cytotoxicity at 10 µM was -42.8%. In the case of `CSc1cc(CNC(=O)CCOc2ccccc2C)ccn1`, the cytotoxicity at 10 µM is reported as 6.72%. Work on `CCC(C)NC(=O)Nc1cccc(OC)c1` (configuration not stated) yielded a cytotoxicity at 10 µM of 0.554%. Work on `CCC(CC)NC(=O)c1cncc(Br)c1` yielded a cytotoxicity at 10 µM of -0.211%. Molecule `CC(C(=O)NS(=O)(=O)Cc1cc(-c2ccccc2)no1)C1CC1` (configuration not stated) has a cytotoxicity at 10 µM of -2.72%. Molecule `O=C(CNC(=O)Nc1cccc(-c2nccs2)c1)NCCO` has a cytotoxicity at 10 µM of -2.77%. `CS(=O)(=O)NC1CCN(C(=O)c2ccc(Br)o2)C1` (configuration not stated) gave a cytotoxicity at 10 µM of -7.03%. `Cc1ccc(-c2cnc(CCC(=O)NCCN3CCOCC3)o2)cc1C` gave a cytotoxicity at 10 µM of 7.36%. `COCc1ccccc1NC(=O)NC(C)c1ccc(C)o1` (configuration not stated) gave a cytotoxicity at 10 µM of 0.205%. `O=C(CS(=O)(=O)C1CCCC1)NC(c1ccc(F)cc1)C1CC1` (configuration not stated) gave a cytotoxicity at 10 µM of -159%. In the case of `Cc1cc(NC(=O)CNC(C)(C)c2ccc3c(c2)OCO3)on1`, the cytotoxicity at 10 µM is reported as 7.51%. In the case of `CCc1ncc2c(n1)CN(CC(O)COc1ccc(C#N)cc1)CC2` (configuration not stated), the cytotoxicity at 10 µM is reported as -7.65%. Molecule `c1ccc(OCCNC2CCN(c3ncccn3)CC2)cc1` has a cytotoxicity at 10 µM of 1.85%. `CC(C)NC(=O)C1CCN(Cn2ccc(-c3ccc(F)cc3)n2)CC1` gave a cytotoxicity at 10 µM of 7.07%. Work on `FC(F)(F)c1ccnc(N2CCCOCC2)c1` yielded a cytotoxicity at 10 µM of -1.41%. `Cc1nnc(CN(Cc2ccccc2Br)C2CC2)o1` gave a cytotoxicity at 10 µM of 5.2%. For `CN1CCN(c2ccc(F)cc2NC(=O)NCC[S+](C)[O-])CC1` (configuration not stated), the cytotoxicity at 10 µM was -10.7%. With `COc1ccc(C2CCN(C(=O)c3ncccc3OC(C)C)C2)cc1` (configuration not stated) the cytotoxicity at 10 µM was -6.45%. Work on `Cc1cccc(C2(CNC(=O)C(C)NC(N)=O)CCCC2)c1` (configuration not stated) yielded a cytotoxicity at 10 µM of 7.19%. For `Cn1cnc2cc(C(=O)NS(=O)(=O)c3ccccc3Cl)ccc21`, the cytotoxicity at 10 µM was -7.43%. Work on `Cc1nc(CNC(=O)NCC(O)c2cccc(Cl)c2)cs1` (configuration not stated) yielded a cytotoxicity at 10 µM of -16.1%. For `COc1ccc(F)cc1C(C)NC(=O)Nc1nnc(C)s1` (configuration not stated), the cytotoxicity at 10 µM was -1.01%. `CCCSc1ccccc1NC(=O)N1CCC(N2CCSCC2)CC1` gave a cytotoxicity at 10 µM of -4.73%. For `CC(C)Cc1noc(CN(C)c2ncccn2)n1`, the cytotoxicity at 10 µM was 5.23%. `CCCc1n[nH]c(=O)n1Cc1ccc(OC)cc1` gave a cytotoxicity at 10 µM of -130%. For `CCN(CC1CCCN(CCc2cccc(OC)c2)C1)C(=O)CSC` (configuration not stated), the cytotoxicity at 10 µM was 8.76%. Molecule `O=C(C1CCOCC1)N1CC[C@@](O)(c2ccccc2)[C@H]2CCCC[C@@H]21` has a cytotoxicity at 10 µM of -8.35%. With `COCCN1CCC(CN(Cc2ccncc2)C2CCCCC2)CC1` the cytotoxicity at 10 µM was -2.91%. With `CCCOCCN1CCc2[nH]c(-c3ccc(OC)cc3)nc2C1` the cytotoxicity at 10 µM was -113%. Molecule `CN1CCN(C[C@H]2CC[C@@H](Cc3ccc4c(c3)OCO4)O2)CC1` has a cytotoxicity at 10 µM of -5.13%. With `COCCN(Cc1sccc1C)C(=O)COc1cccnc1` the cytotoxicity at 10 µM was -138%. Work on `Cc1nn2c(N3CCCC(C(N)=O)C3)cc(-c3ccccc3)nc2c1C` (configuration not stated) yielded a cytotoxicity at 10 µM of -4.45%. Work on `CC(NC(=O)COc1ccc(Cl)cc1Cl)c1nncn1C(C)C` (configuration not stated) yielded a cytotoxicity at 10 µM of 1.67%. `CN(C)C(C(=O)N1CCCN(C(=O)C2CCC2)CC1)c1ccccc1F` (configuration not stated) gave a cytotoxicity at 10 µM of -2.11%. In the case of `c1cc(-c2ccc(CN3CCCC4(CCNC4)C3)s2)[nH]n1` (configuration not stated), the cytotoxicity at 10 µM is reported as -152%. For `CS(=O)(=O)NC1CCN(C(=O)c2cnc(-c3cccnc3)nc2)CC1`, the cytotoxicity at 10 µM was -6.47%. In the case of `O=C1NCCN(CC2CCCCC2)C1CC(=O)N1CCc2n[nH]cc2C1` (configuration not stated), the cytotoxicity at 10 µM is reported as -3.76%. With `Cc1ccccc1CCC1CCCN(C(=O)Cc2cc(=O)[nH]c(N)n2)C1` (configuration not stated) the cytotoxicity at 10 µM was 4.6%. In the case of `CC(=O)N1CCc2[nH]cnc2C12CCN(CC1CCOC1)CC2` (configuration not stated), the cytotoxicity at 10 µM is reported as -8.46%. In the case of `COCCn1ccnc1C1CCCN(C(=O)c2cccnc2SC)C1` (configuration not stated), the cytotoxicity at 10 µM is reported as -14.2%. With `Cc1ncccc1OCC(=O)N1CCN[C@H]2CS(=O)(=O)C[C@H]21` the cytotoxicity at 10 µM was 13.1%. With `O=C(O)c1c[nH]c2cc(NS(=O)(=O)c3cc(F)ccc3Cl)ccc12` the cytotoxicity at 10 µM was -1.43%. In the case of `CCn1c(C(=O)N2CCN(CC[S+](C)[O-])CC2)cc2ccccc21` (configuration not stated), the cytotoxicity at 10 µM is reported as -3.49%. Molecule `O=S1(=O)CCC(N(Cc2nc3ccccc3o2)Cc2cccs2)C1` (configuration not stated) has a cytotoxicity at 10 µM of -3.08%. `Cn1ccnc1C(NCc1ccc(Br)cc1)c1ccccc1` (configuration not stated) showed a cytotoxicity at 10 µM of -6.39%. For `CC(C)(C)c1n[nH]c(C2CN(C(=O)CCc3cccs3)CCO2)n1` (configuration not stated), the cytotoxicity at 10 µM was -10.6%. `Cc1nnc2n1CCN(C(=O)c1cc(Cl)c(Br)[nH]1)C2` showed a cytotoxicity at 10 µM of -4.31%. With `O=C(COCC1CC1)Nc1ncn(CC(=O)N2CCCCCC2)n1` the cytotoxicity at 10 µM was -11.9%. Molecule `Cn1cc(C2CCCN2C(=O)COCCc2ccccc2)cn1` (configuration not stated) has a cytotoxicity at 10 µM of -2.87%. With `CCc1cnc(CN(C)C2CCN(CC(=O)Nc3cc(C)on3)C2)o1` (configuration not stated) the cytotoxicity at 10 µM was 0.2%. Work on `Cc1cnn(CCNCC(O)COc2c(Cl)cccc2Cl)c1` (configuration not stated) yielded a cytotoxicity at 10 µM of -5.4%. `CCn1cc(NC(=O)NCC(C)(C)N2CCc3ccccc3C2)cn1` showed a cytotoxicity at 10 µM of -5.16%. `Cc1nc(CN(Cc2ccc3c(c2)OCCO3)C2CCCC2)no1` showed a cytotoxicity at 10 µM of -9.19%. Molecule `Cc1cc(CC(=O)NCc2ccnc(OCC(F)(F)F)c2)no1` has a cytotoxicity at 10 µM of -2.17%. Molecule `Cn1cccc1C(=O)N1CCN(Cc2ccncc2)c2ncccc2C1` has a cytotoxicity at 10 µM of -0.395%. For `COCCN1CC[C@]2(CN(Cc3cccnc3)C[C@H]2C)C1=O`, the cytotoxicity at 10 µM was -4.66%. With `c1cnc(N2CC[C@@H]3CN(Cc4ccncc4)CCO[C@@H]3C2)nc1` the cytotoxicity at 10 µM was 5.53%. `Cc1nc(CN2CCc3ncnc(C4CCOC4)c3CC2)cs1` (configuration not stated) showed a cytotoxicity at 10 µM of 3.05%. Work on `Cc1nc(CO[C@@H]2CN(Cc3cccs3)[C@@H]3COC[C@@H]32)cs1` yielded a cytotoxicity at 10 µM of -0.646%. `Cn1cnc2c1C(COCC1CC1)CN(c1ncccn1)C2` (configuration not stated) showed a cytotoxicity at 10 µM of 7.22%. For `Cc1ccc(C2(CN3CCN(Cc4cncn4C)CC3)CC2)cc1`, the cytotoxicity at 10 µM was -13.1%. With `COCCN1CCC2(CC1)CN(C(C)=O)c1ccc(C)cc12` the cytotoxicity at 10 µM was 3.77%. For `COc1ccccc1-c1c[nH]c(C2CCCN2)n1` (configuration not stated), the cytotoxicity at 10 µM was 0.276%. In the case of `O=C(CC1CCCC1)N1C[C@H](OCc2ccncc2)[C@H]2OCCC[C@H]21`, the cytotoxicity at 10 µM is reported as 2.75%. `O=C1COC2(CCN(CC3CC3)CC2)CN1c1cncnc1` showed a cytotoxicity at 10 µM of -1.87%. Work on `O=C(NC[C@]12COC[C@H]1CN(Cc1cccnc1)C2)c1ccsc1` yielded a cytotoxicity at 10 µM of 2.95%. Molecule `CC(C)n1nc(Cn2cccn2)c2c1CN(C1CCOCC1)C2` has a cytotoxicity at 10 µM of 6.98%. In the case of `Cc1ncnc2c1CCN(Cc1cccs1)CC2`, the cytotoxicity at 10 µM is reported as 1.17%. With `CCCS(=O)(=O)N1C[C@@H]2CN(Cc3ccco3)CCO[C@@H]2C1` the cytotoxicity at 10 µM was -142%.
